Results from ChEMBL document CHEMBL1123864, “Synthetic bovine prothrombin precursor 13-29 for studies of vitamin K dependent carboxylase” (J Med Chem, 1987).
Each block holds one molecule with its values, some of them ahead of it. Peptide text beside a SMILES is read from it. * marks the point of attachment. Boc = CC(C)(C)OC(=O)*; Acm = CC(=O)NC*

Tests used:
[1] = biological target: T1, Vitamin K-dependent gamma-carboxylase (Rattus norvegicus) (UniProt O88496); test: Substrate activity was determined for the rat liver microsomal vitamin K dependent carboxylase by dpm incorporation at 0.125 mM
T1 sequence (whole entry): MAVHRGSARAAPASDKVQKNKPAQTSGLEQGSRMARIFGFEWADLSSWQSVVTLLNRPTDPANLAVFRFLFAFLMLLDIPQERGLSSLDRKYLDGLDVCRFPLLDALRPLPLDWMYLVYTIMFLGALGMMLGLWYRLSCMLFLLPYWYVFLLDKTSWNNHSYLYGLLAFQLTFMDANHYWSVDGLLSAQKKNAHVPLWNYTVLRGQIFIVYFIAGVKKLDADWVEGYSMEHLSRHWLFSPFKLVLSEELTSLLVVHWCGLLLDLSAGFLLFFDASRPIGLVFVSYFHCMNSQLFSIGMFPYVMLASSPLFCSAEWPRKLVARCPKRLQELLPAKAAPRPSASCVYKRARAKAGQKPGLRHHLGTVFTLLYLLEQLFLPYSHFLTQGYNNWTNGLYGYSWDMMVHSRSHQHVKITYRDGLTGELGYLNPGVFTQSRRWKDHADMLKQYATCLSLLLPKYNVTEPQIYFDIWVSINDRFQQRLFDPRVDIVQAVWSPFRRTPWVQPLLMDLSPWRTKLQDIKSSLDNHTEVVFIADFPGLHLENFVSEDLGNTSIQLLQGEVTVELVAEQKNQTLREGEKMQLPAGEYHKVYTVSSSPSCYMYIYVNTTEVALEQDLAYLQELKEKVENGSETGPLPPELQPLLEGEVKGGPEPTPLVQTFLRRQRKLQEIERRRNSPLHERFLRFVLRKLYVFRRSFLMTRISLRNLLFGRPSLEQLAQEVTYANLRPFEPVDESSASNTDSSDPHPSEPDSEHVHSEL
Method in brief: (§1)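 Rat liver microsomal carboxylase with the peptide as substrate. Incubations ran 60 min at 17 °C in duplicate and were averaged. Read-out was dpm incorporated, with the no-vitamin K blank subtracted. The enzyme requires oxygen, reduced vitamin K and carbon dioxide.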

[2] = biological target: T1, Vitamin K-dependent gamma-carboxylase (Rattus norvegicus); test: Substrate activity was determined for the rat liver microsomal vitamin K dependent carboxylase by dpm incorporation at 0.0625 mM; method in brief: as §1
[3] = biological target: T1, Vitamin K-dependent gamma-carboxylase (Rattus norvegicus); test: Substrate activity was determined for the rat liver microsomal vitamin K dependent carboxylase by dpm incorporation at 0.25 mM; method in brief: as §1
[4] = biological target: T1, Vitamin K-dependent gamma-carboxylase (Rattus norvegicus); test: Evaluated as substrate for the rat liver microsomal vitamin K dependent carboxylase by dpm incorporation at 0.125 mM; method in brief: as §1
[5] = biological target: T1, Vitamin K-dependent gamma-carboxylase (Rattus norvegicus); test: Evaluated as substrate for the rat liver microsomal vitamin K dependent carboxylase by dpm incorporation at 0.25 mM; method in brief: as §1
[6] = biological target: T1, Vitamin K-dependent gamma-carboxylase (Rattus norvegicus); test: Evaluated as substrate for the rat liver microsomal vitamin K dependent carboxylase by dpm incorporation at 0.0625 mM; method in brief: as §1
[7] = substrate: CC(C)C[C@H]1NC(=O)[C@H](N)CSSC[C@@H](C(=O)O)NC(=O)[C@@H]2CCCN2C(=O)[C@@H](CCC(=O)O)NC(=O)[C@H](CCC(=O)O)NC1=O; test: Binding affinity was evaluated for the compound against Vitamin K dependent carboxylase

Activity [1]: 480
Activity [2]: 240
Activity [3]: 810
Molecule: CC(C)C[C@H](NC(=O)[C@@H](N)CC(N)=O)C(=O)N[C@@H](CCC(=O)O)C(=O)N[C@@H](CCCN=C(N)N)C(=O)N[C@@H](CCC(=O)O)C(=O)N[C@@H]1CSSC[C@@H](C(=O)N[C@@H](CO)C(=O)N[C@@H](CCCN=C(N)N)C(=O)N[C@@H](CCC(=O)O)C(=O)N[C@@H](CCC(=O)O)C(=O)N[C@@H](C)C(=O)N[C@@H](Cc2ccccc2)C(=O)O)NC(=O)[C@@H]2CCCN2C(=O)[C@@H](CCC(=O)O)NC(=O)[C@H](CCC(=O)O)NC(=O)[C@@H](CC(C)C)NC1=O

Activity [4]: 5770
Activity [5]: 11400
Activity [6]: 3020
Molecule: COC(=O)[C@H](CC(C)C)NC(=O)[C@H](CCC(=O)O)NC(=O)[C@H](CCC(=O)O)NC(=O)OC(C)(C)C (Boc-Glu-Glu-Leu-OMe)

Activity [1]: 920
Activity [2]: 480
Activity [3]: 2380
Molecule: CC(=O)NCSC[C@H](NC(=O)[C@H](CCC(=O)O)NC(=O)[C@H](CCCN=C(N)N)NC(=O)[C@H](CCC(=O)O)NC(=O)[C@H](CC(C)C)NC(=O)[C@@H](N)CC(N)=O)C(=O)N[C@@H](CC(C)C)C(=O)N[C@@H](CCC(=O)O)C(=O)N[C@@H](CCC(=O)O)C(=O)N1CCC[C@H]1C(=O)N[C@@H](CSCNC(C)=O)C(=O)N[C@@H](CO)C(=O)N[C@@H](CCCN=C(N)N)C(=O)N[C@@H](CCC(=O)O)C(=O)N[C@@H](CCC(=O)O)C(=O)N[C@@H](C)C(=O)N[C@@H](Cc1ccccc1)C(=O)O (H-NLEREC(Acm)LEEPC(Acm)SREEAF-OH)

B1: Vitamin K-dependent gamma-carboxylase (Rattus norvegicus), O88496 (protein)
chain: T1 sequence (whole entry)
Km [7]: 3000 µM
